Active and inactive are the calls of the source.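 The calls were made as follows, unless noted: active = fluorescence slope after compound addition differing from the mean of all tested samples at 99.7% confidence, mostly higher but some lower; inactive = the rest.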
Experiments:
[1] = inhibitors of TNFa-induced NFkB p65 translocation, primary screen, imaging, HUVEC, MLSMR starter and 10KST1 sets (AID 438;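 active = inhibition above 20% together with a positive visual image hit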;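 also: compound added about 3h40 before a 20 min TNFalpha stimulation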;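 as to inhibition: signal is the nuclear over cytoplasmic p65 intensity ratio per well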); conditions: HUVEC TNFa-induced p65 nuclear translocation; cell count: measured here: nuclei count (cytotoxicity indicator), at 2.08 µM; inhibition: at 2 µM, stronger effect = higher value, 0% TNFa-plus-vehicle, 100% no-TNFa wells
[2] = reduction of polyQ htt aggregates in cells – imaging, exon1htt(103Q)mCFP cells, high-content imaging, primary screen (AID 483;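 active = visual image review flags a hit and inhibition of aggregation exceeds 20%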;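 also: compound exposure lasted 3 days before fixation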;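 as to nuclei count: percent of the per-plate median nuclei count of sample wells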); conditions: exon1htt(103Q)mCFP cell line, aggregate imaging, at 2 µM; inhibition of aggregation: stronger effect = higher value; nuclei count: measured here: cell count, toxicity
[3] = endothelial E-selectin expression blockers – imaging, HUVEC, immunofluorescence, MLSMR starter and 10KST1 sets, primary screen (AID 487;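 active = visually confirmed hit in the image check and inhibition above 20%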;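 as to inhibition: signal is fraction of cell area covered by stained E-selectin grains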;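 as to nuclei count: 100% = median nuclei count of all wells on the same plate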); conditions: HUVEC TNFalpha-induced E-selectin immunofluorescence imaging, at 2 µM; inhibition: stronger effect = higher value; nuclei count: measured here: cell number, toxicity
[4] = molecular target: Voltage-gated potassium channel subunit beta-2 (Rattus norvegicus) (UniProt P62483); experiment: inhibitors of rat Kvbeta2 reductase activity – biochemical, NADPH fluorescence, primary screen (AID 622;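 active = fluorescence slope higher than the sample average by over 3 SD, cut at about -0.22 in these data, passing the limit was not always enough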;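 also: slope of raw intensity against log time taken from 70 to 1610 s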); conditions: recombinant KvBeta, 4-cyanobenzaldehyde reduction, at 10 µM, stronger effect = higher value
Sequence of Voltage-gated potassium channel subunit beta-2 (Rattus norvegicus) (P62483 whole entry, looked up): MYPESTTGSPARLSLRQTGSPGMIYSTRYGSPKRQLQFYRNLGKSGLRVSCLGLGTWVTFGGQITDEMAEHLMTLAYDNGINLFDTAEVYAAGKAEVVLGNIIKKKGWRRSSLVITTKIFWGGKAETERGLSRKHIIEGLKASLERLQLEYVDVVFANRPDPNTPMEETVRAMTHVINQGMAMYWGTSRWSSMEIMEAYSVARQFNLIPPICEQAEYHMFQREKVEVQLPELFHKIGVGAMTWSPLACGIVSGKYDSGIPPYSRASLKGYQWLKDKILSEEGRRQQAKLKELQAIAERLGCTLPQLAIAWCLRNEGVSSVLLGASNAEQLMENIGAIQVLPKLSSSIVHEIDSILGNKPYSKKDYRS

[5] = molecular target: Voltage-gated potassium channel subunit beta-2 (Rattus norvegicus) (UniProt P62483); experiment: enhancers of rat Kvbeta2 NADPH turnover – biochemical, NADPH fluorescence, primary screen (AID 623;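 active = NADPH fluorescence slope more negative than the mean of all samples by about 3 SD, 99.7% confidence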;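 also: fluorescence intensity change per second fitted from 20 to 320 s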); conditions: Recombinant KvBeta, NADPH fluorescence decrease slope, 10 min; at 10 µM; stronger effect = lower value
[6] = molecular target: Muscarinic acetylcholine receptor M4 (Homo sapiens) (UniProt P08173); experiment: M4-linked GIRK flux change, two-sided – cell-based, HEK293 M4/GIRK, thallium flux, BTC-AM, M4 allosteric agonist project, primary screen (AID 625); conditions: at 10 µM, actives lie on both sides;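 also: thallium influx through GIRK channels coupled to M4 in HEK293 cells with BTC-AM dye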
Sequence of Muscarinic acetylcholine receptor M4 (Homo sapiens) (P08173 whole entry, looked up): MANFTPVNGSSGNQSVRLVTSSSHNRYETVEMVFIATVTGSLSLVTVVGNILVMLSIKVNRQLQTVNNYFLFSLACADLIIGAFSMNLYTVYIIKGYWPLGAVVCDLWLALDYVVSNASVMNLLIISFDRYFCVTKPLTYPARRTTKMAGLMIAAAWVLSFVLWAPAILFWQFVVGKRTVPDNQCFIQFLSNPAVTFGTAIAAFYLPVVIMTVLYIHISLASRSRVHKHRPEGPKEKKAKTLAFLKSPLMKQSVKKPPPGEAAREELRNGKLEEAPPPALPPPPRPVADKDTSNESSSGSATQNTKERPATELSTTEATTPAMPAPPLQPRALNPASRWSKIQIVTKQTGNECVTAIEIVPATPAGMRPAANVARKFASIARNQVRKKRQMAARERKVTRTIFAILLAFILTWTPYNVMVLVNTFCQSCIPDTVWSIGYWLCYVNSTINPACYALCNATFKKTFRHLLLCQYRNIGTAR
Summary of the method: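 assay system = HEK293 cells with M4 receptor and GIRK channels | medium = pH 7.3 thallium assay buffer | doses = 10 µM final, single point | timing = cells overnight at 37 °C, BTC-AM loading 1 h, reads 2 min total | signal = BTC-AM fluorescence, 1 Hz kinetic reads | read-out = post-addition slope, 15–24 s, of baseline-normalized fluorescence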

[7] = blockers of RIG-like receptor reporter activation – cell-based, Sendai virus stimulus, luciferase, 10K MLSCN set, TLR/RLR signaling modifier project, primary screen (AID 602276;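 active = inhibition at or above 50% at 10 µM; inactive = inhibition below 50%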;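 also: firefly luciferase from ISG56 promoter only with Renilla not read in this screen; 0% = Sendai virus plus DMSO and 100% = medium plus DMSO without virus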); conditions: HEK293 RL24 IRF3 luciferase reporter, at 10 µM, stronger effect = higher value
[8] = TLR3 IRF3 reporter activation blockers – cell-based, poly I:C stimulus, luciferase, 10K MLSCN set, primary screen (AID 602277;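 active = inhibition of the reporter signal at or above 50%; inactive = inhibition below 50%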); conditions: HEK293-TLR3 RL24 IRF3 luciferase reporter, at 10 µM, stronger effect = higher value

Structure (SMILES)	cell count [1]	inhibition [1]	inhibition of aggregation [2]	nuclei count [2] [%]	inhibition [3]	nuclei count [3] [%]	fluorescence slope [4]	NADPH fluorescence slope [5]	fluorescence slope [6]	inhibition [7]	inhibition [8]
CCN1CCN(c2nc(-c3cccnc3)nc3ccccc23)CC1	598	11.2% (inactive)	-11.6% (inactive)	94.7	-58.2% (inactive)	103	-0.468 (inactive)	2.1e-05 (inactive)	0.00671 (inactive)	12.9% (inactive)	37.7% (inactive)
CC(=O)NCC(=O)OC(C)C(=O)Nc1ccc(C(C)=O)cc1 (stereo not drawn)	413	-12.7% (inactive)	6.4% (inactive)	116	-12.6% (inactive)	115	-0.591 (inactive)	-4.9e-05 (inactive)	0.0073 (inactive)	-0.376% (inactive)	0.897% (inactive)
COC(=O)c1ccc(CSc2ncnc3c2nnn3-c2ccc(OC)cc2)o1	444	3.3% (inactive)	-13.1% (inactive)	95	-43.8% (inactive)	113	-0.577 (inactive)	-2.7e-05 (inactive)	0.00411 (inactive)	1.55% (inactive)	-32.3% (inactive)
COc1ccccc1N1CCN(C(=O)CSc2nc(-c3ccccc3)cc(=O)[nH]2)CC1	284	-10.5% (inactive)	-9.2% (inactive)	114	-30.1% (inactive)	124	-0.509 (inactive)	9.3e-06 (inactive)	0.00621 (inactive)	-1.48% (inactive)	6.29% (inactive)
O=C(CSc1nc2ccccc2n1CC(=O)N1CCCC1)Nc1nccs1	676	1% (inactive)	-9.6% (inactive)	99.7	-3.7% (inactive)	131	-0.484 (inactive)	-0.000183 (inactive)	0.00508 (inactive)	2.67% (inactive)	14% (inactive)
Cc1ccc2c(c1)-c1cc(C)nn1C(c1ccc3c(c1)OCO3)N2 (stereo not drawn)	651	4.2% (inactive)	16% (inactive)	99.1	-7.1% (inactive)	130	-0.568 (inactive)	-2.2e-05 (inactive)	0.00558 (inactive)	-4.39% (inactive)	-18.6% (inactive)
Cc1nnc(NC(=O)Nc2cccc(Cl)c2)s1	481	-9.3% (inactive)	-4.3% (inactive)	66.7	9.5% (inactive)	114	-0.574 (inactive)	-1.8e-05 (inactive)	0.00561 (inactive)	-25% (inactive)	-88.8% (inactive)
COC(=O)c1ccc(CN(c2ccccc2OC)S(=O)(=O)c2cccs2)o1	666	8.1% (inactive)	-4.4% (inactive)	113	44.1% (inactive)	98.6	-0.534 (inactive)	-5.7e-05 (inactive)	0.00695 (inactive)	3.68% (inactive)	7.96% (inactive)
CCSc1oc(-c2ccco2)nc1S(=O)(=O)c1ccccc1	584	-7.9% (inactive)	-18% (inactive)	107	4.3% (inactive)	105	-0.316 (inactive)	-2.1e-05 (inactive)	0.00508 (inactive)	-7.74% (inactive)	-0.253% (inactive)
O=C(CC1CCCCC1)NCc1ccccn1	595	4.1% (inactive)	11.3% (inactive)	94.6	-42.2% (inactive)	116	-0.462 (inactive)	-5.1e-05 (inactive)	0.00493 (inactive)	11.5% (inactive)	12.6% (inactive)
Cc1cc2c(nn1)CCC/C2=N\O	350	4.3% (inactive)	9.7% (inactive)	99.1	14.6% (inactive)	110	-0.552 (inactive)	2.3e-05 (inactive)	0.00403 (inactive)	17.4% (inactive)	19.5% (inactive)
CC(C)(C)n1ncc2c(=O)n(CC(=O)NCCc3ccccc3)cnc21	457	3.9% (inactive)	7.3% (inactive)	95.2	27.5% (inactive)	92.8	-0.595 (inactive)	1.3e-05 (inactive)	0.0063 (inactive)	-40.8% (inactive)	-58.1% (inactive)
CCn1cc(C(=O)Nc2cc3c(cc2NC(C)=O)OCCO3)c(=O)c2ccc(C)nc21	315	5.7% (inactive)	-17.4% (inactive)	114	-39.4% (inactive)	115	-0.49 (inactive)	-0.000144 (active)	0.00463 (inactive)	18.1% (inactive)	16.9% (inactive)
CCOc1ccc2nc(NC(=O)C(NS(=O)(=O)c3cccs3)C(C)C)sc2c1 (stereo not drawn)	390	10% (inactive)	6.2% (inactive)	105	-146% (inactive)	122	-0.423 (inactive)	2.6e-05 (inactive)	0.00543 (inactive)	18.1% (inactive)	20.4% (inactive)
CC(C)(C)OC(=O)N1CC(O)CC1C(=O)OCC(=O)c1ccc(Cl)cc1 (stereo not drawn)	445	-7.4% (inactive)	22.1% (inactive)	105	-22.9% (inactive)	103	-0.316 (inactive)	-6e-05 (inactive)	0.00558 (inactive)	8.08% (inactive)	19.4% (inactive)
CCOC(=O)N1CCN(c2cc(=O)n(-c3ccc(OCC)cc3)c(=O)[nH]2)CC1	551	-10% (inactive)	9.3% (inactive)	109	-26.9% (inactive)	112	-0.431 (inactive)	0.0001 (inactive)	0.00574 (inactive)	3.3% (inactive)	10.8% (inactive)
C=CCn1c(SCc2ccc3nonc3c2)nnc1-c1cccs1	644	-14% (inactive)	3.4% (inactive)	91.6	13.9% (inactive)	92.9	-0.384 (inactive)	4.9e-05 (inactive)	0.00442 (inactive)	15% (inactive)	17.7% (inactive)
O=c1[nH]c2cccnc2n1Cc1ccco1	325	-4.2% (inactive)	-15% (inactive)	114	-5.2% (inactive)	119	-0.323 (inactive)	-4.8e-05 (inactive)	0.0064 (inactive)	7.81% (inactive)	6.25% (inactive)
CC(CN1CCOCC1)(NS(=O)(=O)c1ccccc1)c1ccccc1 (stereo not drawn)	460	-12% (inactive)	10.4% (inactive)	85.8	8% (inactive)	111	-0.576 (inactive)	-4.5e-06 (inactive)	0.00534 (inactive)	4.38% (inactive)	7.26% (inactive)
CN(Cc1nc(-c2ccncc2)no1)S(=O)(=O)c1ccc(Br)cc1	492	-9.3% (inactive)	-5.7% (inactive)	108	-56.8% (inactive)	194	-0.589 (inactive)	-3.3e-05 (inactive)	0.01 (inactive)	4.91% (inactive)	-6.05% (inactive)
CCC(=O)N1CCc2cc(Br)cc(S(=O)(=O)CCC(=O)NCC3CCCO3)c21 (stereo not drawn)	628	2.7% (inactive)	12.7% (inactive)	76.3	-113% (inactive)	107	-0.312 (inactive)	-3.4e-05 (inactive)	0.00706 (inactive)	11.2% (inactive)	9.46% (inactive)
O=C(O)C1CC(=O)N(c2ccc(Br)cc2)C1 (stereo not drawn)	375	0.4% (inactive)	-10.6% (inactive)	107	-49.6% (inactive)	117	-0.506 (inactive)	-0.000215 (inactive)	0.00384 (inactive)	2.88% (inactive)	10% (inactive)
CC(=O)Nc1cccc(NC(=O)CSc2nnnn2C(C)C)c1	638	1.6% (inactive)	13.7% (inactive)	62.3	-46.4% (inactive)	120	-0.436 (inactive)	-2.6e-05 (inactive)	0.00495 (inactive)	12.9% (inactive)	12.5% (inactive)
O=C(CCn1c(=O)sc2ccccc21)NC1=NCCS1	620	-25.8% (inactive)	8.6% (inactive)	102	-118% (inactive)	121	-0.464 (inactive)	8e-05 (inactive)	0.00544 (inactive)	-9.67% (inactive)	-5.87% (inactive)
Cc1ccc(C)c(NC(=O)C2CCC(C)(C(=O)O)C2(C)C)c1 (stereo not drawn)	352	-2.5% (inactive)	6% (inactive)	98	-105% (inactive)	124	-0.603 (inactive)	2.7e-06 (inactive)	0.00734 (inactive)	15.8% (inactive)	30.8% (inactive)
Cc1nc(C)c(C(=O)Nc2ccc(C)c(F)c2)o1	600	-4.5% (inactive)	19.4% (inactive)	97.5	-2.7% (inactive)	120	-0.335 (inactive)	-5.2e-05 (inactive)	0.00567 (inactive)	4.25% (inactive)	-10.3% (inactive)
CC1CCN(CCC(=O)Nc2ccc(Br)cc2)CC1	612	7.4% (inactive)	-13.6% (inactive)	99.8	88.6% (active)	179	-0.42 (inactive)	2.4e-06 (inactive)	0.00434 (inactive)	14% (inactive)	19.3% (inactive)
CCOCCCNCC(=O)N1CCN(S(=O)(=O)c2ccc(C)cc2)CC1	642	19.3% (inactive)	-0.2% (inactive)	94.5	-61.6% (inactive)	131	-0.614 (inactive)	1.2e-05 (inactive)	0.00526 (inactive)	7.31% (inactive)	27.6% (inactive)
